Published values pooled from the literature.
Target: Serine/threonine-protein kinase BRSK2 (BRSK2, Homo sapiens, UniProt Q8IWQ3)
One construct used (Q8IWQ3 1-736): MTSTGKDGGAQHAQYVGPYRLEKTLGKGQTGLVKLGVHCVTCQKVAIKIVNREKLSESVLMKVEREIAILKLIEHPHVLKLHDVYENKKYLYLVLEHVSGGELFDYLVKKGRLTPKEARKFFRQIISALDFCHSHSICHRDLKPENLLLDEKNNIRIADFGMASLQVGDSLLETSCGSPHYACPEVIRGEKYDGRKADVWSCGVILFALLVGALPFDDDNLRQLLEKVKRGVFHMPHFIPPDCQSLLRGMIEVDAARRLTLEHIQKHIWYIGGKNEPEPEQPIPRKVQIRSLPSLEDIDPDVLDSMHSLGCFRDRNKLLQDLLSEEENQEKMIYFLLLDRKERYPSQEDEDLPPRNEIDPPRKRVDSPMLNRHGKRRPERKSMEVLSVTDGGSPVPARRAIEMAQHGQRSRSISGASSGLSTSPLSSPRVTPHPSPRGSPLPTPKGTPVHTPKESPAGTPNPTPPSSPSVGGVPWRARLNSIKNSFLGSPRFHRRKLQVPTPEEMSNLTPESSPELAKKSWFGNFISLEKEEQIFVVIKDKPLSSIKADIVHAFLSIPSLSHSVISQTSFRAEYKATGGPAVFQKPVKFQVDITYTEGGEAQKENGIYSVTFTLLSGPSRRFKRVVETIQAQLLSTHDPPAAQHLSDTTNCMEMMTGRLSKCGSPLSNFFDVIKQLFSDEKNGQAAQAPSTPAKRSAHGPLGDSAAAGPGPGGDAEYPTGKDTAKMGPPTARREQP

C=CC(=O)N1CCC(C(=O)NCC(=O)N2CCN(c3nc(-c4cnc(N)nc4C(F)F)nc(N4CCOCC4)n3)CC2)CC1 has a remaining binding of 100% (binding, competition with immobilised ligand; 1 µM).
With COc1ccnn2ncc(-c3ccnc(N(C)C)n3)c12 the remaining binding was 76% (binding; 1 µM).
The remaining binding of C[C@@H](c1ccc(-n2cnc3c(N)ncnc32)cc1)N1CCc2nn(C)c(Cc3ccccc3)c2C1=O is reported as 90% (binding, competition with immobilised ligand; 0.1 µM).
The remaining binding of O=C(NS(=O)(=O)c1ccc(NCC2CCOCC2)c([N+](=O)[O-])c1)c1ccc(N2CCN(Cc3ccc(C(F)(F)F)cc3-c3ccc(Cl)cc3)CC2)cc1Oc1cnc2[nH]ccc2c1 is reported as 87% (cell-free assay, competition with immobilised ligand; 1 µM).
COc1ncc2cc3ccccc3nc2c1C#N has a remaining binding of 74% (cell-free assay, competition with immobilised ligand; 5 µM).
N[C@@H]1CCN(c2nccc(-c3cnn4ncccc34)n2)C1 gave a remaining binding of 100% (binding; 1 µM).
C[C@H](c1ccc(F)cc1)N(Cc1cccc(C(=O)O)c1)C(=O)c1cnc2ccccc2c1 gave a remaining binding of 100% (cell-free assay, competition with immobilised ligand; 1 µM).
For F[C@@H]1CCN(c2nccc(-c3cnn4ncccc34)n2)C1, the remaining binding was 100% (binding; 1 µM).
C[C@H](c1ccnc(Nc2nc3ccc(-c4cc(N(C)C)ncn4)cc3[nH]2)c1)N1CCN(C(=O)CC(F)(F)F)CC1 has a remaining binding of 100% (cell-free assay, competition with immobilised ligand; 0.1 µM).
FC(F)(F)Oc1cccc(-c2cnc3ccc(-c4ccncc4)nn23)c1 gave a remaining binding of 80% (cell-free assay, competition with immobilised ligand; 5 µM).
For C[C@H]1CCN(c2nccc(-c3cnn4ncccc34)n2)C1, the remaining binding was 96% (binding; 1 µM).
The remaining binding of Cc1cnc(Nc2ccc(C(=O)N3CCC(N4CCCC4)CC3)cc2)nc1-c1cc2ccccc2s1 is reported as 42% (binding, competition with immobilised ligand; 1 µM).
The remaining binding of O=C(O)[C@@H]1[C@@H](Cn2nnc3ccccc3c2=O)CC[C@H]1C(=O)c1ccc(OCCC2CCOCC2)cc1 is reported as 100% (cell-free assay, competition with immobilised ligand; 1 µM).
With O=C(NCCCN1CCOCC1)c1ccc(Nc2ncc(Cl)c(-c3ccc(Cl)s3)n2)cc1 the remaining binding was 45% (binding, competition with immobilised ligand; 1 µM).
CN(CCCC(F)(F)F)c1nccc(-c2cnn3ncccc23)n1 gave a remaining binding of 100% (binding; 1 µM).
The remaining binding of COc1cnc(Nc2cccc(S(N)(=O)=O)c2)nc1N1CCN(c2ccccc2)CC1 is reported as 100% (binding, competition with immobilised ligand; 1 µM).
With O=C(Nc1c[nH]nc1C(=O)NC1CCNCC1)c1cc(F)cc(F)c1 the remaining binding was 100% (binding, competition with immobilised ligand; 1 µM).
CCCCN(CCCC)C(=O)CN1C[C@H](c2cc(OC)c3c(c2)OCO3)[C@@H](C(=O)O)[C@@H]1CC(C)(C)CCC gave a remaining binding of 95.6% (cell-free assay, competition with immobilised ligand; 1 µM).
c1cnn2ncc(-c3ccnc(N4CCC45COC5)n3)c2c1 has a remaining binding of 84% (binding; 1 µM).
With O=C(NCCCN1CCOCC1)c1ccc(Nc2nccc(-c3cc4ccccc4s3)n2)cc1 the remaining binding was 77% (binding, competition with immobilised ligand; 1 µM).
For Nc1cnc(N2CCc3cc(S(=O)(=O)Nc4c(F)cc(Cl)cc4F)cc(N4CCCC4=O)c32)nc1, the remaining binding was 80% (cell-free assay, competition with immobilised ligand; 1 µM).
